Experimental data of several laboratories.
Compare with care: the assays were run in different laboratories.
Oprd1: Delta-type opioid receptor (Oprd1, Rattus norvegicus, UniProt P33533)
HTR7: 5-hydroxytryptamine receptor 7 (HTR7, Homo sapiens, UniProt P34969)
CTSB: Cathepsin B (CTSB, Homo sapiens, UniProt P07858)

SMILES | target | test | conditions | quantity | value
c1cncc(C2C3CCN2CC3)c1 (centres unmarked) | Neuronal acetylcholine receptor subunit alpha-4/beta-2 (Mus musculus, UniProt O70174+Q9ERK7) | ligand displacement, radioligand | cell membranes | Ki | 7.42 nM
COc1cc2oc(-c3ccc(O)c(O)c3)cc(=O)c2c(O)c1O | Genome polyprotein, protease (ZIKV, UniProt A0A024B7W1) | enzyme activity, inhibitor |  | Ki | 4500 nM
Cc1cc(O)cc(C)c1C[C@H](N)C(=O)N[C@@H]1CCN(C(=O)c2ccccc2)c2ccc(Cc3cnc4ccccc4c3)cc21 | Oprd1 | GTPγS binding, antagonist | cell membranes | Kb | 8 nM
CCc1cccc(C)c1C[C@H](NC(=O)[C@@H](CCCNC(=N)N)NC(=O)[C@@H](N)Cc1c(C)cc(O)cc1C)C(=O)N[C@@H](CCCCN)C(N)=O | Oprd1 | ligand displacement, radioligand | cell membranes | Ki | 50 nM
COC1=C(N)C(=O)c2nc(-c3nc(C(=O)O)c(C)c(-c4ccc(OC)c(OC)c4O)c3N)ccc2C1=O | Sentrin-specific protease 1 (SENP1, Homo sapiens, UniProt Q9P0U3) | enzyme activity, inhibitor, fluorescence |  | Ki | 138 nM
Cc1cc(O)cc(C)c1C[C@H](N)C(=O)N[C@H](CCCNC(=N)N)C(=O)N[C@@H](Cc1c[nH]c2ccccc12)C(=O)N[C@@H](CCCCN)C(N)=O | Oprd1 | ligand displacement, radioligand | cell membranes | Ki | 186 nM
OC(c1ccc(F)cc1)C(F)(F)CCN1CCC(O)(c2ccc(Cl)cc2)CC1 (racemic) | HTR7 | cell-free assay, radioligand |  | Ki | 2710 nM
C[C@H](N)Cn1ncc2ccc3c(c21)CCCO3 | HTR7 | ligand displacement, radioligand |  | Ki | 1160 nM
Cc1ccccc1Cc1ccc2c(c1)CN(C(=O)[C@@H](N)Cc1c(C)cc(O)cc1C)CC2 | Oprd1 | ligand displacement, radioligand | cell membranes | Ki | 5.8 nM
CC(C)C[C@H](NC(=O)[C@H](CCCCN)NC(=O)[C@@H]1CCCN1C(=O)[C@@H](N)CCCNC(=N)N)C(=O)N[C@@H](CCCCN)C(=O)O | HTR7 | cell-free assay, radioligand |  | Ki | > 10000 nM
CN(C(=O)[C@H](Cc1ccccc1)NC(=O)[C@@H](NC(=O)OCc1ccccc1)C(C)(C)C)N(C#N)CCC(N)=O | CTSB | enzyme activity, inhibitor |  | Ki | 75 nM
CC(C)C[C@H]1C(=O)N2CCC[C@H]2[C@]2(O)O[C@](NC(=O)[C@@H]3C=C4c5cccc6[nH]c(Br)c(c56)C[C@H]4N(C)C3)(C(C)C)C(=O)N12 | HTR7 | ligand displacement, radioligand | cell membranes | Ki | 143 nM
Cc1cc(O)cc(C)c1C[C@H](N)C(=O)N1CCc2ccc(Cc3ccc(N)cc3)cc2C1 | Oprd1 | ligand displacement, radioligand | cell membranes | Ki | 3.1 nM
Cc1cc(O)cc(C)c1C[C@H](C)C(=O)N[C@@H]1C/C=C/CC[C@@H](C(N)=O)NC(=O)[C@H](Cc2ccccc2)NC(=O)[C@H](Cc2ccccc2)NC1=O | Oprd1 | ligand displacement, radioligand | cell membranes | Ki | 35.3 nM
N=C(N)NCCC[C@@H]1NC(=O)[C@H](Cc2ccc(O)cc2)NC(=O)[C@@H](CCCCN)NC(=O)[C@@H](Cc2ccccc2)NC1=O | Oprd1 | ligand displacement, radioligand | cell membranes | Ki | > 10000 nM
CC[C@H](NC(=O)OCc1ccccc1)C(=O)N[C@H](C(=O)N[C@@H](CC(C)C)C(=O)N(C)N(C#N)CCC(N)=O)C(C)(C)C | CTSB | enzyme activity, inhibitor |  | Ki | 28.8 nM
CC[C@H](C)[C@H](NC(=O)[C@H](CCCNC(=N)N)NC(=O)[C@H](CC(C)C)NC(=O)[C@@H](N)Cc1ccccc1)C(=O)N[C@@H](CCCNC(=N)N)C(=O)N1CCC[C@H]1C(=O)N[C@@H](CCCCN)C(=O)O | HTR7 | cell-free assay, radioligand |  | Ki | > 10000 nM
